Data taken from ChEMBL document CHEMBL1121813, “Dihydrochalcone sweeteners. A study of the atypical temporal phenomena” (1981).

How the values were obtained:
[1] = species: Homo sapiens; experiment: Experimentally determined perceived intensity of compound at a concentration of 2000 ppm (mean value); assay type: functional
Procedure, shortened: (§1)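 Trained human sensory panel of judges tasted aqueous solutions of the compound. Samples had to be ≥95 weight % pure (HPLC, proton titration, Karl Fischer), non-mutagenic in five Salmonella typhimurium strains with and without microsomal activation, and non-toxic in a single-oral-dose mouse test. Perceived intensity (Ip) was read from time–intensity curves at 4- or 6-s intervals and averaged. Outliers at the 95% level were rejected by t-value. Values reported as mean (2Sm).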

[2] = species: Homo sapiens; experiment: Number of taste judgments per compound; assay type: functional
[3] = species: Homo sapiens; experiment: Percentage of judgments reporting an aftertaste at a concentration of 2000 ppm and character thereof; assay type: functional
Procedure, shortened: (§2)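 Trained judges tasted aqueous solutions of the compounds, which had to be ≥95 weight percent pure and to have passed mutagenicity and single oral dose toxicity screening. The value is the percentage of panel judgments reporting an aftertaste. Where given, its character is recorded as sweet, bitter or bitter-sweet.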

[4] = species: Homo sapiens; experiment: Bitter character at a concentration of 1090 ppm (mean value); assay type: functional
Procedure, shortened: (§3)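 Trained human panel tasted aqueous solutions. Each judge reported whether there was an aftertaste and its character (sweet, bitter or bitter-sweet). The value is the percentage of judgments reporting a bitter aftertaste.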

[5] = species: Homo sapiens; experiment: Intensity calculated on a molar basis relative to a 0.25 M sucrose solution at a concentration of 1090 ppm (mean value); assay type: functional
Procedure, shortened: (§4)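 Trained human judges tasted aqueous solutions of the test compound; compounds were first required to be ≥95 weight percent pure and free of mutagenicity (five Salmonella typhimurium strains, ± microsomal activation) and of single oral dose mouse toxicity. Molar intensity I_m = perceived intensity × (0.25 M sucrose / compound molar concentration). The mean is reported with 2S_m limits; outliers were rejected at 95% confidence by t-value.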

[6] = species: Homo sapiens; experiment: Percentage of judgments reporting an aftertaste at a concentration of 1090 ppm; assay type: functional; procedure, shortened: as §2
[7] = species: Homo sapiens; experiment: Salty character at a concentration of 1090 ppm (mean value); assay type: functional
[8] = species: Homo sapiens; experiment: Experimentally determined perceived intensity of compound at a concentration of 1090 ppm (mean value); assay type: functional; procedure, shortened: as §1
[9] = species: Homo sapiens; experiment: Sour character at a concentration of 1090 ppm (mean value); assay type: functional
[10] = species: Homo sapiens; experiment: Other taste character at a concentration of 1090 ppm (mean value); assay type: functional
Procedure, shortened: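 Trained human panel tasted aqueous solutions of each compound. Aftertaste is scored as the percentage of judgments reporting one, with its character coded sweet (s), bitter (b) or bitter-sweet (bs).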

[11] = species: Homo sapiens; experiment: Intensity calculated on a weight basis relative to an 85500 ppm sucrose solution at a concentration of 1090 ppm (mean value); assay type: functional
Procedure, shortened: (§5)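 Trained human panel tasted aqueous solutions of purity-checked (≥95 weight percent) compounds cleared for mutagenicity and mouse oral toxicity. Weight-basis intensity I_w = perceived intensity × (85500 ppm sucrose / compound concentration in ppm). The mean is reported with 2S_m limits; data deviating excessively at 95% confidence were rejected by the t-value method.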

[12] = species: Homo sapiens; experiment: Sweet character at a concentration of 1090 ppm (mean value); assay type: functional
[13] = species: Homo sapiens; experiment: Sweet / Bitter character at a concentration of 1090 ppm (mean value); assay type: functional
[14] = species: Homo sapiens; experiment: Percentage of judgments reporting an aftertaste at a concentration of 1000 ppm and character thereof; assay type: functional; procedure, shortened: as §2
[15] = species: Homo sapiens; experiment: Experimentally determined perceived intensity of compound at a concentration of 1000 ppm (mean value); assay type: functional; procedure, shortened: as §1
[16] = species: Homo sapiens; experiment: Sweet / Bitter character at a concentration of 252 ppm (mean value); 6/94; assay type: functional
[17] = species: Homo sapiens; experiment: Experimentally determined perceived intensity of compound at a concentration of 252 ppm (mean value); assay type: functional; procedure, shortened: as §1
[18] = species: Homo sapiens; experiment: Intensity calculated on a weight basis relative to an 85500 ppm sucrose solution at a concentration of 252 ppm (mean value); assay type: functional; procedure, shortened: as §5
[19] = species: Homo sapiens; experiment: Percentage of judgments reporting an aftertaste at a concentration of 252 ppm and character thereof; assay type: functional; procedure, shortened: as §2
[20] = species: Homo sapiens; experiment: Sour character at a concentration of 252 ppm (mean value); assay type: functional
Procedure, shortened: (§6)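 Trained human sensory panel (Swartz method) tasted dilute aqueous solutions of the compounds, which had to be ≥95 weight percent pure and free of mutagenicity and toxicity. Taste character is reported as the mean value with 2S_m limits. Data deviating excessively at the 95% confidence level were rejected by the t-value method.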

[21] = species: Homo sapiens; experiment: Intensity calculated on a molar basis relative to a 0.25 M sucrose solution at a concentration of 252 ppm (mean value); assay type: functional; procedure, shortened: as §4
[22] = species: Homo sapiens; experiment: Sweet character at a concentration of 252 ppm (mean value); assay type: functional; procedure, shortened: as §6
[23] = species: Homo sapiens; experiment: Other taste character at a concentration of 252 ppm (mean value); assay type: functional; procedure, shortened: as §6
[24] = species: Homo sapiens; experiment: Salty character at a concentration of 252 ppm (mean value); assay type: functional; procedure, shortened: as §6
[25] = species: Homo sapiens; experiment: Bitter character at a concentration of 252 ppm (mean value); assay type: functional; procedure, shortened: as §3
[26] = species: Homo sapiens; experiment: Sour character at a concentration of 250 ppm (mean value); assay type: functional; procedure, shortened: as §6
[27] = species: Homo sapiens; experiment: Sweet / Bitter character at a concentration of 250 ppm (mean value); 69/31; assay type: functional
[28] = species: Homo sapiens; experiment: Intensity calculated on a molar basis relative to a 0.25 M sucrose solution at a concentration of 250 ppm (mean value); assay type: functional; procedure, shortened: as §4
[29] = species: Homo sapiens; experiment: Sweet character at a concentration of 250 ppm (mean value); assay type: functional; procedure, shortened: as §6
[30] = species: Homo sapiens; experiment: Experimentally determined perceived intensity of compound at a concentration of 250 ppm (mean value); assay type: functional; procedure, shortened: as §1
[31] = species: Homo sapiens; experiment: Other taste character at a concentration of 250 ppm (mean value); assay type: functional; procedure, shortened: as §6
[32] = species: Homo sapiens; experiment: Percentage of judgments reporting an aftertaste at a concentration of 250 ppm and character thereof; assay type: functional; procedure, shortened: as §2
[33] = species: Homo sapiens; experiment: Bitter character at a concentration of 250 ppm (mean value); assay type: functional; procedure, shortened: as §3
[34] = species: Homo sapiens; experiment: Intensity calculated on a weight basis relative to an 85500 ppm sucrose solution at a concentration of 250 ppm (mean value); assay type: functional; procedure, shortened: as §5
[35] = species: Homo sapiens; experiment: Salty character at a concentration of 250 ppm (mean value); assay type: functional; procedure, shortened: as §6
[36] = species: Homo sapiens; experiment: Sour character at a concentration of 90 ppm (mean value); assay type: functional
[37] = species: Homo sapiens; experiment: Experimentally determined perceived intensity of compound at a concentration of 90 ppm (mean value); assay type: functional; procedure, shortened: as §1
[38] = species: Homo sapiens; experiment: Sweet / Bitter character at a concentration of 90 ppm (mean value); 91/9
[39] = species: Homo sapiens; experiment: Bitter character at a concentration of 90 ppm (mean value); assay type: functional; procedure, shortened: as §3
[40] = species: Homo sapiens; experiment: Sweet character at a concentration of 90 ppm (mean value); assay type: functional
[41] = species: Homo sapiens; experiment: Intensity calculated on a weight basis relative to an 85500 ppm sucrose solution at a concentration of 90 ppm (mean value); assay type: functional; procedure, shortened: as §5
[42] = species: Homo sapiens; experiment: Percentage of judgments reporting an aftertaste at a concentration of 90 ppm and character thereof; assay type: functional
[43] = species: Homo sapiens; experiment: Intensity calculated on a molar basis relative to a 0.25 M sucrose solution at a concentration of 90 ppm (mean value); assay type: functional; procedure, shortened: as §4
[44] = species: Homo sapiens; experiment: Other taste character at a concentration of 90 ppm (mean value); assay type: functional; procedure, shortened: as §6
[45] = species: Homo sapiens; experiment: Salty character at a concentration of 90 ppm (mean value); assay type: functional

CNc1ccc(CCC(=O)c2c(O)cc(OCC(=O)[O-])cc2O)cc1O.[Na+]
IP [1]: 0 | Judgments [2]: 1 | Judgments [3]: 0

COc1ccc(C2CC(=O)c3c(O)cc(OCCCS(=O)(=O)[O-])cc3O2)cc1O.[K+] (stereo not given)
Judgments [2]: 1 | Taste character [4]: 25 | IM [5]: 50 | Judgments [6]: 0 | Taste character [7]: 0 | IP [8]: 0.5 | Taste character [9]: 0 | Taste character [10]: 0 | IW [11]: 40 | Taste character [12]: 75 | Taste character [13]: 75

COc1ccc(CNC(=O)c2c(O)cc(O)cc2O)cc1O
Judgments [2]: 1 | Judgments [14]: 0 | IP [15]: 0

COc1ccc(CCC(=O)c2c(O)cc(OCC(=O)[O-])cc2O)cc1N.[Na+]
Taste character [16]: 6 | IP [17]: 0.08 | Judgments [2]: 12 | IW [18]: 200 | Judgments [19]: 58 | Taste character [20]: 0 | IM [21]: 230 | Taste character [22]: 5 | Taste character [23]: 15 | Taste character [24]: 1 | Taste character [25]: 79

COc1ccc(CCC(=O)c2c(O)cc(OC(CCCO)C(=O)[O-])cc2O)cc1O.[Na+] (stereo not given)
Taste character [26]: 0 | Judgments [2]: 4 | Taste character [27]: 69 | IM [28]: 43 | Taste character [29]: 69 | IP [30]: 0.1 | Taste character [31]: 0 | Judgments [32]: 0 | Taste character [33]: 31 | IW [34]: 34 | Taste character [35]: 0

COc1ccc(CCC(=O)c2c(O)cc(O)cc2O)cc1O
Taste character [36]: 0 | Judgments [2]: 10 | IP [37]: 0.89 | Taste character [38]: 91 | Taste character [39]: 8 | Taste character [40]: 83 | IW [41]: 850 | Judgments [42]: 70 | IM [43]: 750 | Taste character [44]: 4 | Taste character [45]: 5
